Rows were chosen to be rich in hits. Some 3.6% of all compounds tested hit in one or more screens of this group.
ATG4B inhibitor: blocks human ATG4B protease cleavage of LC3 substrate; 340,000 tested, 0.51% active; AID 504462; inhibition, % at 8.33 µM; Q9Y4P1; ATG4B cleavage of LC3-PLA2, NBD-HPC fluorescence, 1 h; in the data active = inhibition above about 40%
Target sequence (Q9Y4P1 whole entry, looked up): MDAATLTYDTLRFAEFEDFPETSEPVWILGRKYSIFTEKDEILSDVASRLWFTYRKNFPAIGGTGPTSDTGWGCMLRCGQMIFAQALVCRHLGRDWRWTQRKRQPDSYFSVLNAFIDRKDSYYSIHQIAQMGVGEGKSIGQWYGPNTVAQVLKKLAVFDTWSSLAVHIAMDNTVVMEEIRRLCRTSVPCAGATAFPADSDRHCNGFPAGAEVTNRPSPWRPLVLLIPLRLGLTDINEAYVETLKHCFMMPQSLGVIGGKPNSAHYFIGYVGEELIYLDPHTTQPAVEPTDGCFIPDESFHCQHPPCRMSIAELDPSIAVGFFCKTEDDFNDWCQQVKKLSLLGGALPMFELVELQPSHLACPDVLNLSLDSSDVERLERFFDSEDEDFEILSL
GRIN3A LBD mod: NR3A (human) ligand-binding domain modulation; AID 1259313; NR3A LBD differential scanning fluorimetry, Tm shift; 0% = protein alone, 100% = glycine-bound protein; 340,000 tested, 2.5% active; Tm shift relative to glycine control, % at 25 µM;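 active = melting temperature shift of at least 10% of the positive control shift, at one fixed dose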
NadD inh: NadD (S. aureus) enzyme inhibition; purified NadD enzyme, colorimetric absorbance read-out; 360,000 tested, 0.78% active; AID 602399; inhibition, % at 20 µM; in the data active = inhibition above about 26%
UCH37 DUB inh: human UCH37 deubiquitinating enzyme inhibition. Q9Y5K5. purified proteasome/UCH37, Ub-AMC cleavage fluorescence. inhibition, % (no concentration beside the values). 330,000 tested, 0.33% active. AID 588478;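 active = mean inhibition over replicate wells above about 20%, limit read from the data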
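assay system = human UCH37 enzyme supplied as purified proteasome complex | amount = proteasome at 0.15 nM in the dispensed enzyme solution | schedule = 30 min compound-proteasome preincubation then 25 min substrate reaction, room temperature | measured by = fluorescence, ex 355 nm, em 460 nm | benchmarks = no-proteasome wells (full inhibition) and compound-free wells (no inhibition)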
SENP1 inh: SENP1 (human) catalytic domain inhibition; Q9P0U3; AID 624204; recombinant SENP1 catalytic domain, CyPet-SUMO1-YPet FRET cleavage; 360,000 tested, 0.21% active; inhibition, % at 10 µM;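 active = inhibition at least 30% at 10 µM, raw YFP signal under a set limit, fluorescence ratio 0.5 to 1.5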
Target sequence (Q9P0U3 419-644 limits assumed): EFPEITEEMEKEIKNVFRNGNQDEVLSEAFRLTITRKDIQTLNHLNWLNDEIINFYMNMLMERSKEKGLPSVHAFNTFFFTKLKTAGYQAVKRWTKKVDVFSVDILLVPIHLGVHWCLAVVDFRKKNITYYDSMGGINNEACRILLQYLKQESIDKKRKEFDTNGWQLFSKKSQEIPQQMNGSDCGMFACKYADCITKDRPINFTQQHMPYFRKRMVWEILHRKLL
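material = recombinant human SENP1 catalytic domain, His6-tagged | quantity = 20 pM enzyme | reagent = 25 nM SUMO1 FRET substrate | compound dosing = 10 µM single point, 0.5% DMSO | timing = 50 min enzyme reaction, room temperature, light-protected | detection = FRET, CFP and YFP emission | control set = no-enzyme low, enzyme-DMSO high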
Hits are given with their value; - = inactive; . = no result shown; ! = not active in a repeat.

SMILES	ATG4B inhibitor	GRIN3A LBD mod	NadD inh	UCH37 DUB inh	SENP1 inh
Cc1ccc(C(=O)NC(=S)Nc2cccc(NC(=O)c3ccccc3)c2)cc1[N+](=O)[O-]	-	19	-	-	-
S=C(Nc1ccc(-c2nc3ccccc3[nH]2)cc1)Nc1cccnc1	-	37.4	-	-	-
CC(C)(C)c1csc(N(CCC#N)CCC#N)n1	-	14.2	-	-	-
COc1cc(C2Nc3cccc4cccc(c34)N2)cc(OC)c1OC(C)=O	-	-	43.4	-	-
COc1cc(-c2nc(-c3ccc4c(c3)-c3ccccc3S4(=O)=O)c(-c3ccccc3)[nH]2)cc(OC)c1O	-	-	35	-	-
CC1(OC(=O)CCc2ccccc2)C(=O)C=C2C=C3CCCN3C=C2C1=O (stereo not drawn)	-	-	-	-	-
CCCSc1cc(NCCOC(C)=O)c([N+](=O)[O-])c2nonc12	-	13	-	-	-
O=[N+]([O-])c1ccc(Nc2ccc(F)cc2)nc1	-	-	-	-	-
O=C(Nc1ccc(NC(=O)c2sc3ccccc3c2Cl)cc1)c1ccco1	-	28.6	-	.	-
O=S(=O)(c1ccccc1)c1ccc(C(F)(F)F)cn1	-	-	-	-	-
CC(=NNC(=O)CNC(=O)c1ccccn1)c1cccc([N+](=O)[O-])c1	.	.	.	-	.
CN(C)CCN(C(=O)c1ccc(C(=O)c2ccccc2)cc1)c1nc2cc3c(cc2s1)OCO3	-	11.1	-	-	-
O=C(NNc1nc2ccccc2s1)c1ccccc1F	-	-	-	-	-
CC(=O)Oc1c(I)cc(I)cc1C(=O)Nc1ccc(Cl)cc1	-	16	-	.	-
CCOc1ccc2nc(NC(=O)C3CCCO3)sc2c1 (stereo not drawn)	-	-	-	-	-
CCOc1ccc(NC(=O)Cn2c(=O)oc3ccccc32)cc1	-	-	-	30	-
O=C(CCCCCCCC(=O)c1ccccc1)c1ccccc1	-	24.1	-	-	-
O=C(Nc1cccc(Cl)c1)c1ccc(F)c(S(=O)(=O)NCc2ccc3c(c2)OCO3)c1	-	12.8	-	-	-
COc1ccc2cc(C(=O)N/N=C/c3sc4ccccc4c3O)ccc2c1	-	11.6	-	.	-
COc1ccc(CCNC(=O)c2sc3cc(C)ccc3c2Cl)cc1	-	12	-	-	-
CCn1cc(C(=O)OCc2ccccc2)c(=O)c2ccc(C)nc21	-	-	-	-	-
OC(Cc1ccncc1)(c1ccccc1)c1ccccc1	-	14	-	25	-
CC(=O)Nc1sc(NN=Cc2ccc(C)cc2)nc1-c1ccc(C)cc1	.	.	.	-	.
Cc1cc(=O)[nH]c(NN=C2CCCC/C2=C\c2ccccc2)n1	.	.	.	-	.
O=C(Cc1sc(-c2ccccc2)nc1-c1ccccc1)Nc1ccc(Cl)cc1	-	24	-	-	-
SMILES	ATG4B inhibitor	GRIN3A LBD mod	NadD inh	UCH37 DUB inh	SENP1 inh
O=[N+]([O-])c1cccc(C=NNc2nccnc2Cl)c1	.	.	.	-	.
O=C(N/N=C/c1cccs1)c1ccc(NC(=O)c2ccccc2Cl)cc1	-	18	-	.	-
Cc1nc(-c2ccc(C(=O)Nc3ccc(F)cc3)cc2)cs1	-	10.9	-	-	-
Cn1c(-c2ccccc2)c(C=NNC(=O)c2ccc(O)cc2)c2ccccc21	.	.	.	-	.
CCc1ccc(C(C)=NNC(=O)c2ccc(-n3cnnn3)cc2)cc1	.	.	.	-	.
CN(C)c1ccc(C(=O)N/N=C/c2cc(Br)cc(Br)c2O)cc1	-	-	32	.	-
Nc1ccc2nc(-c3ccc(Cl)cc3)[nH]c2c1	-	-	-	-	-
Cc1ccc(C(C)C)c(OCc2ccc(C(=O)N/N=C/c3ccc(O)c(O)c3)cc2)c1	-	34	34	.	-
O=C(CNc1cccc2ccccc12)NN=Cc1ccc([N+](=O)[O-])o1	.	.	.	-	.
CC(C)c1c(C(=O)N/N=C/c2cccc3ccccc23)nnn1-c1nonc1N	-	31.8	-	.	-
CC(=NNC(=O)c1nnn(-c2nonc2N)c1C(C)C)c1ccc2ccccc2c1	.	.	.	-	.
CCN(CC)c1ccc2cc(-c3nnc(-c4ccccc4)o3)c(=O)oc2c1	-	31.6	-	-	-
O=C(Cn1nc(Cc2ccncc2)c2ccccc2c1=O)N1CCc2ccccc2C1	-	-	-	20	-
CCOc1ccc(C(=O)Nc2ccc3[nH]ncc3c2)cc1	-	-	-	-	-
O=[N+]([O-])c1ccc(Nc2cccc(F)c2)nc1	-	25	-	-	-
Nc1nnn(CC(=O)NN=Cc2cn[nH]c2-c2ccccc2)n1	.	.	.	-	.
Cc1ccnc(NC(=O)/C=C/c2ccccc2Cl)c1	-	19.7	-	-	-
COc1cc(NS(=O)(=O)c2cc(C(=O)NCCc3ccccn3)ccc2OC)cc(OC)c1	-	10.9	-	-	-
O=C(CSc1ccc(Cl)cc1)NN=Cc1ccc([N+](=O)[O-])o1	.	.	.	-	.
N#CCCN(Cc1ccccc1)C(c1ccnc2ccccc12)c1nnnn1-c1ccc2c(c1)OCCO2 (stereo not drawn)	.	.	-	.	-
Cc1cc(Cl)ccc1OCC(=O)OCC(=O)Nc1ccc(F)c([N+](=O)[O-])c1	-	25.7	-	-	-
NC(=O)Cn1cc(C=NNS(=O)(=O)c2ccccc2)c2ccccc21	.	.	.	-	.
Cc1cc(Br)ccc1NC(=O)c1sc2ncnc(N3CCN(c4ccccn4)CC3)c2c1C	-	-	30.1	-	-
O=C(COc1ccc(Br)cc1)Nc1ccc(C(=O)Nc2ccccc2C(=O)O)cc1	-	10.6	-	.	-
CC1=C(C(=O)c2ccccc2)C(c2ccc(N3CCOCC3)cc2)NC(=O)N1 (stereo not drawn)	-	-	-	-	74
SMILES	ATG4B inhibitor	GRIN3A LBD mod	NadD inh	UCH37 DUB inh	SENP1 inh
O=C(NN=Cc1cccc(OCc2ccccc2)c1)c1ccc(Br)cc1	.	.	.	-	.
COc1ccc(C2C(C#N)=C(N)Oc3c2ccc2cccnc32)cc1OC (stereo not drawn)	-	-	-	-	-
CC(C)[C@H](N)C(=O)NC[C@H](CC(=O)NCC1CCC(C(=O)O)CC1)c1ccc(Cl)cc1 (stereo partly drawn)	.	.	.	-	.
CCCCCCCCCCCCCCCC(=O)NCCc1c[nH]c2ccccc12	-	-	-	-	-
Cc1ccccc1Nc1nc(NCc2ccco2)c2ccccc2n1	-	-	-	-	-
Cc1cc(C)cc(OCC(=O)Nc2ccc3c(c2)C(=O)c2ccccc2C3=O)c1	-	13.8	31.4	-	-
COc1cc(/C=C2\S/C(=N/S(=O)(=O)c3ccccc3)NC2=O)c([N+](=O)[O-])cc1OC	-	-	-	23	-
Cc1ccc(-c2ccc(C=NNC(=O)C3C(=O)NCC3c3ccccc3)o2)cc1Cl (stereo not drawn)	.	.	.	-	.
CC(C)(C)c1ccc(C=NNC(=S)NC2CCCCC2)cc1	.	.	.	-	.
